Reference: ChEMBL document CHEMBL4196009, “Novel vitexin-inspired scaffold against leukemia” (Eur J Med Chem, 2018)
Active and inactive are the calls of the source. No cut-off for these calls is given here.

Columns and labels:
MDA-MB-231 [1] = assay: Cell cycle arrest in human MDA-MB-231 cells assessed as accumulation at S phase at 5 uM after 24 hrs by propidium iodide staining-based flow cytometry (reference value: 20.15%); assay type: functional
Homo sapiens [2] = species: Homo sapiens; assay: Inhibition of RNA polymerase 2 C-terminal domain phosphorylation at Ser2 residue in human KOPN8 cells at 0.5 uM after 3 hrs by Western blot analysis relative to control; assay type: cell-based
Method in brief: (§1)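 KOPN-8 cells were exposed to compound for 3 h and 24 h, with or without N-acetylcysteine added to a parallel set as antioxidant. Lysates were analysed by Western blot for cleaved PARP, Mcl-1, Ser-2-phosphorylated RNAPII CTD, cMyc, total Rb and pRb. Signals were compared against controls for dose-dependent change.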

KOPN-8 [3] = assay: Induction of apoptosis in human KOPN8 cells assessed as upregulation of cleaved PARP level at 0.5 uM pre-treated with NAC for 1 hr and measured after 3 to 24 hrs by Western blot analysis; assay type: functional, cell-based; method in brief: as §1
[4] = molecular target: T1, Retinoblastoma-associated protein (Homo sapiens) (UniProt P06400); assay: Inhibition of Rb phosphorylation in human KOPN8 cells assessed as ratio of phosphorylated Rb to total Rb levels at 0.5 uM after 3 hrs by Western blot analysis relative to control; assay type: cell-based
T1 sequence (whole entry): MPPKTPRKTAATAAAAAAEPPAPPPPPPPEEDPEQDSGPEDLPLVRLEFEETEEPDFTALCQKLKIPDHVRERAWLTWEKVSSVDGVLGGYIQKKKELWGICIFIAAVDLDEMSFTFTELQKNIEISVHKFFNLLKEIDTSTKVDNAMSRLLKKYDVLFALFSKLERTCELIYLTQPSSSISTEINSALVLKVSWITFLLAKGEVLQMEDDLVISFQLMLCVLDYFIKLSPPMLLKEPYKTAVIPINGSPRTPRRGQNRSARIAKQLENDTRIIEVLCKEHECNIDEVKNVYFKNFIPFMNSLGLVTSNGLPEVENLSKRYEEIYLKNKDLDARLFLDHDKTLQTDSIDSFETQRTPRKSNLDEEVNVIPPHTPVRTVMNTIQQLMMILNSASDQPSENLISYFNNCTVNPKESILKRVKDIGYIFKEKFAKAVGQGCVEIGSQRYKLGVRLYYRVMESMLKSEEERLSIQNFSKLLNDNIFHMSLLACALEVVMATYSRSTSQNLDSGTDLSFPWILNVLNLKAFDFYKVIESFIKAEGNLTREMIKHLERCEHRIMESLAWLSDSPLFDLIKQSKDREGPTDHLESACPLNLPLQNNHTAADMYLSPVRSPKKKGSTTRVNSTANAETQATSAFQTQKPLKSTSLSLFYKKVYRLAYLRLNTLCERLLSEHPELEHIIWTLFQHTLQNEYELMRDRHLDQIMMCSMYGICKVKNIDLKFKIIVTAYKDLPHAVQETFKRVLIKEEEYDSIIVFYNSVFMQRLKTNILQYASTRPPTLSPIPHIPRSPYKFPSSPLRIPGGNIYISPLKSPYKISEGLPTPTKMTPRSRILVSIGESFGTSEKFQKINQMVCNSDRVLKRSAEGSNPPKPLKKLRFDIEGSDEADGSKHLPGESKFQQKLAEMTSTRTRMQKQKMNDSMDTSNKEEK
Method in brief: (§2)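 KOPN-8 pre-B ALL cells were treated for 3 h and 24 h, with or without N-acetyl cysteine added to a parallel set of cells as an antioxidant/ROS quencher. Lysates were analysed by Western blot for phosphorylated Rb and total Rb. The same blots also probed PARP cleavage, Mcl-1, Ser-2-phosphorylated RNAPII CTD and cMyc.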

KOPN-8 [5] = assay: Effect on c-Myc expression in human KOPN8 cells at 0.5 uM pre-treated with NAC for 1 hr and measured after 3 hrs by Western blot analysis relative to control; assay type: functional
KOPN-8 [6] = assay: Induction of apoptosis in human KOPN8 cells assessed as effect on Mcl-1 level at 0.5 uM after 24 hrs by Western blot analysis relative to control; assay type: functional
MDA-MB-231 [7] = assay: Cell cycle arrest in human MDA-MB-231 cells assessed as accumulation at G2/M phase at 5 uM after 24 hrs by propidium iodide staining-based flow cytometry (reference value: 9.38%); assay type: functional
[8] = molecular target: T1, Retinoblastoma-associated protein (Homo sapiens); assay: Inhibition of Rb phosphorylation in human KOPN8 cells assessed as ratio of phosphorylated Rb to total Rb levels at 0.5 uM after 24 hrs by Western blot analysis relative to control; assay type: cell-based; method in brief: as §1
Homo sapiens [9] = species: Homo sapiens; assay: Inhibition of RNA polymerase 2 C-terminal domain phosphorylation at Ser2 residue in human KOPN8 cells at 0.5 uM pre-treated with NAC for 1 hr and measured after 24 hrs by Western blot analysis relative to control; assay type: cell-based; method in brief: as §1
KOPN-8 [10] = assay: Effect on c-Myc expression in human KOPN8 cells at 0.5 uM after 3 hrs by Western blot analysis relative to control; assay type: functional
Homo sapiens [11] = species: Homo sapiens; assay: Inhibition of RNA polymerase 2 C-terminal domain phosphorylation at Ser2 residue in human KOPN8 cells at 0.5 uM pre-treated with NAC for 1 hr and measured after 3 hrs by Western blot analysis relative to control; assay type: cell-based; method in brief: as §1
KOPN-8 [12] = assay: Induction of apoptosis in human KOPN8 cells assessed as upregulation of cleaved PARP level at 0.5 uM after 3 to 24 hrs by Western blot analysis; assay type: functional, cell-based; method in brief: as §1
KOPN-8 [13] = assay: Induction of apoptosis in human KOPN8 cells assessed as effect on Mcl-1 level at 0.5 uM after 3 hrs by Western blot analysis relative to control; assay type: functional
BJ = assay: Antiproliferative activity against human BJ cells after 72 hrs by CelTiter-Glo assay; assay type: cell-based
SUP-B15 = assay: Antiproliferative activity against human SUP-B15 cells after 72 hrs by CelTiter-Glo assay; assay type: functional, cell-based; conditions: SUP-B15, 72 h
SEM cells = assay: Antiproliferative activity against human SEM cells after 72 hrs by CelTiter-Glo assay; assay type: functional, cell-based
KOPN-8 [14] = assay: Effect on c-Myc expression in human KOPN8 cells at 0.5 uM after 24 hrs by Western blot analysis relative to control; assay type: functional
Homo sapiens [15] = species: Homo sapiens; assay: Inhibition of RNA polymerase 2 C-terminal domain phosphorylation at Ser2 residue in human KOPN8 cells at 0.5 uM after 24 hrs by Western blot analysis; assay type: cell-based; method in brief: as §1
UoC-B1 = assay: Antiproliferative activity against human UOCB1 cells after 72 hrs by CelTiter-Glo assay; assay type: functional, cell-based; conditions: UoC-B1, 72 h
KOPN-8 [16] = assay: Antiproliferative activity against human KOPN8 cells after 72 hrs by CelTiter-Glo assay; assay type: functional, cell-based; conditions: KOPN-8, 72 h
KOPN-8 [17] = assay: Effect on c-Myc expression in human KOPN8 cells at 0.5 uM pre-treated with NAC for 1 hr and measured after 24 hrs by Western blot analysis relative to control; assay type: functional
[18] = molecular target: T1, Retinoblastoma-associated protein (Homo sapiens); assay: Inhibition of Rb phosphorylation in human KOPN8 cells assessed as ratio of phosphorylated Rb to total Rb levels at 0.5 uM pre-treated with NAC for 1 hr and measured after 24 hrs by Western blot analysis relative to control; assay type: cell-based; method in brief: as §2
MDA-MB-231 [19] = assay: Cell cycle arrest in human MDA-MB-231 cells assessed as accumulation at G0/G1 phase at 5 uM after 24 hrs by propidium iodide staining-based flow cytometry (reference value: 70.47%); assay type: functional
KOPN-8 [20] = assay: Induction of apoptosis in human KOPN8 cells assessed as effect on Mcl-1 level at 0.5 uM pre-treated with NAC for 1 hr and measured after 24 hrs by Western blot analysis relative to control; assay type: functional
[21] = molecular target: T1, Retinoblastoma-associated protein (Homo sapiens); assay: Inhibition of Rb phosphorylation in human KOPN8 cells assessed as ratio of phosphorylated Rb to total Rb levels at 0.5 uM pre-treated with NAC for 1 hr and measured after 3 hrs by Western blot analysis relative to control; assay type: cell-based; method in brief: as §2
KOPN-8 [22] = assay: Induction of apoptosis in human KOPN8 cells assessed as effect on Mcl-1 level at 0.5 uM pre-treated with NAC for 1 hr and measured after 3 hrs by Western blot analysis relative to control; assay type: functional
HepG2 = assay: Antiproliferative activity against human HepG2 cells after 72 hrs by CelTiter-Glo assay; assay type: functional, cell-based; conditions: HepG2, 72 h

fold change (FC) [4]: 0.9
fold change (FC) [8]: 1
fold change (FC) [18]: 1.1
fold change (FC) [21]: 1.1
EC50 (HepG2): 146 nM
SMILES: CN1CC[C@H](c2c(O)cc(O)c3c(=O)cc(-c4ccccc4Cl)oc23)[C@H](O)C1 [ALVOCIDIB]
Activity (MDA-MB-231 [1]): 17.5%
fold change (FC) (Homo sapiens [2]): 0.4
Activity (KOPN-8 [3]): Active
fold change (FC) (KOPN-8 [5]): 0.2
fold change (FC) (KOPN-8 [6]): 0
Activity (MDA-MB-231 [7]): 16.47%
fold change (FC) (Homo sapiens [9]): 0
fold change (FC) (KOPN-8 [10]): 0.2
fold change (FC) (Homo sapiens [11]): 0.6
Activity (KOPN-8 [12]): Active
fold change (FC) (KOPN-8 [13]): 0.2
EC50 (BJ): > 86.2 µM
EC50 (SUP-B15): > 86.2 µM
EC50 (SEM cells): 204 nM
fold change (FC) (KOPN-8 [14]): 0
fold change (FC) (Homo sapiens [15]): 0
EC50 (UoC-B1): 208 nM
EC50 (KOPN-8 [16]): 193 nM
fold change (FC) (KOPN-8 [17]): 0
Activity (MDA-MB-231 [19]): 66.03%
fold change (FC) (KOPN-8 [20]): 0
fold change (FC) (KOPN-8 [22]): 0.2
